According to ChEMBL document CHEMBL1773017, “The identification of 4,7-disubstituted naphthoic acid derivatives as UDP-competitive antagonists of P2Y14” (Bioorg Med Chem Lett, 2011):

What was measured:
[1] = Displacement of [3H]-UDP from chimpanzee P2Y14 receptor expressed in HEK293 cells; assay type: cell-based, Pan troglodytes
[2] = Antagonist activity at chimpanzee P2Y14 receptor expressed in HEK293 cells assessed as calcium flux by FLIPR assay; assay type: functional, cell-based; conditions: Pan troglodytes
P2Y purinoceptor 14 = target: T1, P2Y purinoceptor 14 (Mus musculus, UniProt Q9ESG6); experiment: Antagonist activity at mouse P2Y14 receptor expressed in HEK293 cells assessed as calcium flux by FLIPR assay; assay type: functional, cell-based
T1 sequence (Q9ESG6 whole entry): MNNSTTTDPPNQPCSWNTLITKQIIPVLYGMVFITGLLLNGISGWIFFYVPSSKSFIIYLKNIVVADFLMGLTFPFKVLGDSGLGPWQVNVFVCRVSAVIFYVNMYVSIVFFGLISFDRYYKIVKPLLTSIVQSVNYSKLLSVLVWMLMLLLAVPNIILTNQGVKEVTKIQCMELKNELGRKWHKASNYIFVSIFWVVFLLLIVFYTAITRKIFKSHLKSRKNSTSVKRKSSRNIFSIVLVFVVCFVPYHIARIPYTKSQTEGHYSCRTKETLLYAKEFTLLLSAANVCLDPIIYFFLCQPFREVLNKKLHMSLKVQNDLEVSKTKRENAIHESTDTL

[3] = Oral bioavailability in C57BL/6 mouse at 50 mg/kg, po administered in 5% Tween-80; assay type: ADME, organism-based; conditions: in vivo
Procedure, shortened: (§1)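 C57BL/6 mice were dosed orally at 50 mg/kg (one analog at 25 mg/kg) in 5% Tween-80. They were also dosed intravenously at 2 mg/kg in 60% PEG-200. Oral bioavailability, half-life and intrinsic clearance come from these dosings.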

[4] = Cmax in C57BL/6 mouse at 50 mg/kg, po administered in 5% Tween-80; assay type: ADME, organism-based; parameters: dose 50 mg/kg, route oral; conditions: in vivo; procedure, shortened: as §1
Mus musculus [5] = experiment: Intrinsic clearance in C57BL/6 mouse at 2 mg/kg, iv administered in 60% PEG-200; assay type: ADME, organism-based; parameters: dose 2 mg/kg, route intravenous; conditions: in vivo; procedure, shortened: as §1
[6] = Metabolic stability in C57BL/6 mouse Hepatocyte assessed as parent compound remaining at 20 uM after 2 hrs; assay type: ADME, cell-based; conditions: hepatocytes, read-out: Stability
Procedure, shortened: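 Hepatocytes were isolated from mouse liver by two-step perfusion with 50 U/mL collagenase. Compound was incubated with the hepatocytes for 2 h, and metabolic stability was read out as the percentage of parent drug remaining.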

[7] = Half life in C57BL/6 mouse at 50 mg/kg, po and 2 mg/kg, iv; assay type: ADME, organism-based; conditions: in vivo; procedure, shortened: as §1
Mus musculus [8] = experiment: Drug metabolism in Mrp2 (-/-) mouse assessed as (2S,3S,4S,5R,6S)-6-(7-(4-fluoro-2,6-dimethylbenzyloxy)-4-(thiophen-3-yl)-2-naphthoyloxy)-3,4,5-trihydroxytetrahydro-2H-pyran-2-carboxylic acid recovery in bile at 2 mg/kg, po up to 24 hrs; conditions: in vivo
[9] = Oral bioavailability in C57BL/6 mouse at 25 mg/kg, po administered in 5% Tween-80; assay type: ADME, organism-based; conditions: in vivo; procedure, shortened: as §1
[10] = Cmax in C57BL/6 mouse at 25 mg/kg, po administered in 5% Tween-80; assay type: ADME, organism-based; parameters: dose 25 mg/kg, route oral; conditions: in vivo; procedure, shortened: as §1

Structure (SMILES) | Ki [1] | IC50 [2] | IC50 (P2Y purinoceptor 14) | bioavailability [3] | Cmax [4] | CL (Mus musculus [5]) | remaining at 2 h, 20 µM [6] | half-life [7] | Activity (Mus musculus [8]) | bioavailability [9] | Cmax [10]
O=C(O)c1cc(-c2ccccc2)c2ccc(OCc3ccccc3)cc2c1 | 160 nM | 3500 nM | 3500 nM | – | – | – | – | – | – | – | –
COc1ccc2c(-c3ccccc3)cc(C(=O)O)cc2c1 | 4000 nM | – | – | – | – | – | – | – | – | – | –
O=C(O)c1cc(-c2ccccc2)c2ccc(Oc3ccccc3)cc2c1 | 1500 nM | 4100 nM | 4900 nM | – | – | – | – | – | – | – | –
O=C(O)c1ccc(COc2ccc3c(-c4ccccc4)cc(C(=O)O)cc3c2)cc1 | – | > 40000 nM | > 13000 nM | – | – | – | – | – | – | – | –
O=C(O)c1cc2cc(-c3ccc(OC(F)(F)F)cc3)ccc2c(-c2ccsc2)c1F | 110 nM | 110 nM | 380 nM | 129% | 89 µM | 3.3 mL/min/kg | 85% | 4.3 h | – | – | –
O=C(O)c1cc2cc(-c3ccc(OC(F)(F)F)cc3)ccc2c(-c2ccsc2)c1O | 170 nM | 490 nM | 1300 nM | – | 34 µM | 7.6 mL/min/kg | 93% | 13 h | – | – | –
O=C(O)c1cc(-c2cscc2C(O)(C(F)(F)F)C(F)(F)F)c2ccc(-c3ccc(OC(F)(F)F)cc3)cc2c1 | 54 nM | 91 nM | 350 nM | 45% | 37 µM | 1.9 mL/min/kg | 91% | 4.1 h | – | – | –
CS(=O)(=O)c1cscc1-c1cc(C(=O)O)cc2cc(-c3ccc(OC(F)(F)F)cc3)ccc12 | 32 nM | 86 nM | – | 4% | 16 µM | 3.7 mL/min/kg | 16% | 3.2 h | – | – | –
CS(=O)(=O)c1ccc(-c2cc(C(=O)O)cc3cc(-c4ccc(C(F)(F)F)cc4)ccc23)cc1 | 7 nM | 7 nM | 20 nM | – | – | – | – | – | – | – | –
O=C(O)c1cc(-c2ccc(C(O)C(F)(F)F)cc2)c2ccc(-c3ccc(C(F)(F)F)cc3)cc2c1 (stereo not drawn) | 14 nM | 5 nM | 13 nM | – | – | – | – | – | – | – | –
O=C(O)c1cc(-c2ccc([C@@H](O)C(F)(F)F)cc2)c2ccc(-c3ccc(C(F)(F)F)cc3)cc2c1 | 10 nM | 1 nM | 4 nM | – | – | – | – | – | – | – | –
O=C(O)c1cc(-c2ccc([C@H](O)C(F)(F)F)cc2)c2ccc(-c3ccc(C(F)(F)F)cc3)cc2c1 | 21 nM | 11 nM | 51 nM | – | – | – | – | – | – | – | –
O=C(O)c1cc(-c2ccc([C@@H](O)C(F)F)cc2)c2ccc(-c3ccc(C(F)(F)F)cc3)cc2c1 | 4 nM | 1 nM | 8 nM | 67% | 113 µM | 1.6 mL/min/kg | 39% | 3 h | – | – | –

Further lines, results first:

Ki [1] | IC50 [2] | IC50 (P2Y purinoceptor 14) | bioavailability [3] | Cmax [4] | CL (Mus musculus [5]) | remaining at 2 h, 20 µM [6] | half-life [7] | Activity (Mus musculus [8]) | bioavailability [9] | Cmax [10] | Structure (SMILES)
29 nM | 91 nM | 190 nM | – | – | – | – | – | – | – | – | O=C(O)c1cc(-c2ccccc2)c2ccc(OCc3c(Cl)cccc3Cl)cc2c1
42 nM | 41 nM | 110 nM | – | – | – | – | – | – | – | – | Cc1cccc(C)c1COc1ccc2c(-c3ccccc3)cc(C(=O)O)cc2c1
340 nM | 1500 nM | 2100 nM | – | – | – | – | – | – | – | – | Cc1cccc(C)c1OCc1ccc2c(-c3ccccc3)cc(C(=O)O)cc2c1
– | 6500 nM | 13000 nM | – | – | – | – | – | – | – | – | Cc1cccc(C)c1COc1ccc2ccc(C(=O)O)cc2c1
21 nM | 89 nM | 110 nM | – | – | – | – | – | – | – | – | Cc1cccc(C)c1COc1ccc2c(OCc3ccccc3)cc(C(=O)O)cc2c1
16 nM | 6 nM | 26 nM | – | – | – | – | – | – | – | – | Cc1cccc(C)c1COc1ccc2c(-c3ccsc3)cc(C(=O)O)cc2c1
14 nM | 4 nM | 14 nM | 12% | 23 µM | 7.1 mL/min/kg | 8% | 2.7 h | > 99% | – | – | Cc1cc(F)cc(C)c1COc1ccc2c(-c3ccsc3)cc(C(=O)O)cc2c1
29 nM | 14 nM | 54 nM | – | – | 18 mL/min/kg | 62% | 1.1 h | – | 92% | 18 µM | O=C(O)c1cc(-c2ccsc2)c2ccc(-c3ccc(OC(F)(F)F)cc3)cc2c1
